EBI2 antag: EBI2 receptor antagonists, beta-arrestin recruitment, primary screen, cell-based, luminescence, 7a,25-OHC stimulation, uHTS; hit rate 0.81% among 360,000; G-protein coupled receptor 183 (Homo sapiens), P32249; inhibition, % at 5 µM; 7a,25-OHC stimulated; AID 651636, 2012; in the data active means inhibition above about 38%;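 further: enzyme fragment complementation signal reports receptor beta-arrestin coupling in cells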
CCR6 antag: CCR6 receptor antagonists, primary screen, cell-based, CHO-K1, luminescence, beta-arrestin, uHTS; C-C chemokine receptor type 6 (Homo sapiens), P51684; CHO-K1 CCR6 PathHunter beta-arrestin, CCL20-stimulated; inhibition, % at 20 µM; hit rate 0.49% among 340,000; AID 493098, 2011;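 active means compounds whose inhibition of the agonist-driven luminescence signal at 20 µM reaches about 50%, limit read from the data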;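 further: cells stimulated with CCL20 at 14 nM final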
CXCR6 block: CXCR6 receptor inhibitors, primary screen, cell-based, beta-arrestin, luminescence, CHO-K1 PathHunter, 1536-well. inhibition, % at 20 µM. hit rate 0.36% among 360,000; in the data active means inhibition above about 34%, passing the limit was not always enough;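 further: antagonist mode with CXCL16 agonist at 10 nM final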
APJ antagonist: antagonists of human apelin receptor APJ, primary screen, CHO-K1 cells, beta-arrestin complementation, luminescence; P35414; inhibition, % at 20 µM; hit rate 0.32% among 330,000;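 active means inhibition above about 40% at 20 µM, limit read from the data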;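 further: cells challenged with 10 nM apelin-13 agonist together with compound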
APJ ag: agonists of human apelin receptor APJ, primary screen, CHO-K1 cells, PathHunter beta-arrestin, luminescence; hit rate 0.11% among 330,000; P35414; 0% DMSO wells, 100% apelin; activation, % at 20 µM; AID 2520, 2010;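 active means activation more than six SD over the plate average, tested at 20 µM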
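assay system = CHO-K1 APJ beta-arrestin complementation cell line | input = cell density 1000 per well | dosing = compound 20 µM once, DMSO 1% | timing = compound 90 min 25 °C, reagent 1 h | measured by = luminescence from split beta-galactosidase complementation, Galacton Star/Emerald II substrate | read-out basis = APJ agonist activity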
B2AR ag: beta2AR agonists driving receptor internalization, primary screen, cell-based, FAP fluorogen, flow cytometry; Beta-2 adrenergic receptor (Homo sapiens), P07550; Am2.2-beta2AR cells; response, % (concentration not given with the values); hit rate 0.43% among 340,000; AID 504454, 2011;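 active means response above a set limit, near 3 SD of response in nonfluorescent compounds, cut at about 42% in these data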
Target sequence (P07550 whole entry, looked up): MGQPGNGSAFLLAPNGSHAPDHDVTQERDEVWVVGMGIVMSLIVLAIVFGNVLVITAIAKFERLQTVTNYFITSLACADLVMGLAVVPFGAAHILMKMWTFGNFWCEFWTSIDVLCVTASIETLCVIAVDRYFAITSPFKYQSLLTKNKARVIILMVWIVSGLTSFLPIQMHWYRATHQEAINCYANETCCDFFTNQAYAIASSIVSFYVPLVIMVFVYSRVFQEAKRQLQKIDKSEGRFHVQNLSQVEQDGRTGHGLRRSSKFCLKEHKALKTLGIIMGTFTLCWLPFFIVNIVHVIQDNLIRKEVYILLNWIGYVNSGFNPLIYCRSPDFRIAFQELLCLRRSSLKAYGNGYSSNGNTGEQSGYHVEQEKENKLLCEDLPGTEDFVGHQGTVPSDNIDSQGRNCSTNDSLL
Each line names hits and unclear results; the compound was inactive in the other large screens. Only some compounds are listed: those with a hit (about 1.8% of all), similar ones and a draw of the others.

Cc1ccc(NC(=S)NNc2ccc([N+](=O)[O-])cc2S(=O)(=O)Nc2ccccc2C(=O)O)cc1C	CCR6 antag 68 (no result: APJ antagonist, APJ ag)
COCCCNC(=O)C[C@H]1C[C@H](C(=O)N2CCCCC2)[C@@]2(CCc3ccccc3)c3[nH]c4cc(-c5ccco5)ccc4c3CCN2C1=O	none (no result: APJ antagonist, APJ ag)
COC(=O)[C@@]12C[C@@H](CC(=O)NCc3ccc(OC)c(OC)c3)C(=O)N(Cc3ccc4c(c3)OCO4)C1=CCC(C)(C)C2	none (no result: CCR6 antag, CXCR6 block, APJ antagonist, APJ ag, B2AR ag)
OC[C@@H]1CN(Cc2ccco2)C[C@H](n2cnc3c(NC4CC4)ncnc32)O1	none (no result: CCR6 antag, APJ antagonist, APJ ag, B2AR ag)
Cc1cc(C)c2c(CN3CCC(C)CC3)cc(=O)oc2c1	none
CCN(CC)c1ccc(/C=C(\C#N)C(N)=O)cc1	none (no result: APJ antagonist, APJ ag)
NC1=NC(=O)/C(=C/c2ccc(Br)cc2)S1	none
O=C(NCc1cccnc1)/C(=C/c1ccc(-c2ccc(Cl)cc2)o1)S(=O)(=O)c1ccccc1	EBI2 antag 54, B2AR ag 108
CCOC(=O)CSC1=NC(=O)/C(=C\c2ccc(OC(C)=O)cc2)S1	CCR6 antag 78
Cc1ccc(C(=O)O)cc1S(=O)(=O)Nc1ccccc1C(=O)NC1CC1	none
COc1cccc2sc(Nc3nc(-c4ccncc4)cs3)nc12	EBI2 antag 73
Cc1cc(C)n(-c2ccc(C(=O)N3CCN(c4ccccn4)CC3)cc2)n1	none
Cc1cccc2sc(N(CCCN(C)C)C(=O)c3ccc(S(=O)(=O)N4CCc5ccccc5C4)cc3)nc12	B2AR ag 46
O=C(NCc1cccnc1)/C(=C/c1ccc(-c2cccc(C(F)(F)F)c2)o1)NC(=O)c1ccccc1	none
COc1ccccc1-c1cc(C(F)(F)F)nc(S(=O)(=O)CCCC(=O)NCc2ccc(F)cc2)n1	CXCR6 block 40
Cc1cccc(CN2C(=O)/C(=C\c3ccc(C(=O)NCCN4CCOCC4)cc3)Sc3ccccc32)c1	B2AR ag 45.9
O=C(Nc1ccccc1F)N1CCc2ccccc2C1	none
O=C(CSc1nccn1Cc1ccco1)Nc1ccccc1	none
COc1ccc(C(=O)Nc2nc(-c3ccc([N+](=O)[O-])cc3)c(-c3ccc(OC)cc3)s2)cc1	CCR6 antag 60.5
Cc1ccc(C2=CC(=O)C[C@H](c3ccc(Cl)cc3)C2)cc1	EBI2 antag 74
O=C(N/N=C/c1cc([N+](=O)[O-])ccc1O)C12CC3CC(CC(C3)C1)C2	EBI2 antag 79, CCR6 antag 71
O=c1oc(-c2ccccc2)cc(Cl)c1Cl	B2AR ag 50.9
CCN(CC)c1ccc(/C=C(\C#N)C(N)=S)cc1	CCR6 antag 51.7
CC(C)c1ccc(NC2CCCN(C(=O)CN3CCCC3=O)C2)cc1 (centres undefined)	none
COc1cc2c(cc1NC(=S)NC(=O)/C=C/c1ccc(OC)c(OC)c1)oc1ccccc12	none (no result: APJ antagonist, APJ ag)
COc1cc(/C=C2/C(=O)NN(c3ccc(C)c(Cl)c3)C2=O)cc([N+](=O)[O-])c1O	none
Cc1ccc(NN2C(=O)C=C(c3ccc(Cl)cc3)C2=O)cc1	EBI2 antag 46
CC(=O)OCCCNc1cc(SCc2ccco2)c2nonc2c1[N+](=O)[O-]	CCR6 antag 55
Cc1ccc(C(=O)OCC(=O)c2ccc(S(=O)(=O)N3CCCCC3)cc2)o1	CCR6 antag 53
COc1cc(/C=C2\SC(=S)N(NS(=O)(=O)c3ccc(C)cc3)C2=O)cc(OC)c1OC	none
CCOc1cc(/C=C2\C(=O)ON=C2C)ccc1OCc1ccccc1	APJ ag 9.7
COc1ccc2c(c1)c1ccc3c(c1n2C)C(=O)C=CC3=O	CCR6 antag 106, CXCR6 block 79, APJ antagonist 44, B2AR ag 96
CCCCC(CC)CN=C(N)NC(N)=NCCCCCCN=C(N)NC(N)=NCC(CC)CCCC (centres undefined)	CCR6 antag 79, CXCR6 block 90
O=C(Nc1ccccc1)c1ccc2nc(-c3ccco3)c(-c3ccco3)nc2c1	none
COc1cc(N2C(=O)C=CC2=O)c(OC)cc1Cl	CXCR6 block 75 (no result: CCR6 antag)
COc1ccccc1NCCC(=O)OCC(=O)Nc1ccccc1F	none
Cc1cc(C)nc(SCC(=O)N2CCCCC2)n1	none
N#Cc1cccc(C(=O)Nc2ccc(S(=O)(=O)Nc3nccs3)cc2)c1	none
CC(=NNc1ccc([N+](=O)[O-])cn1)c1ccc(N)cc1	none (no result: APJ antagonist, APJ ag)
COc1cc(/C=N/NC(=O)c2cccc(NC(=O)c3ccccc3C)c2)ccc1O	none
CCOc1ccccc1-n1c(=O)c2ccccc2c2ccccc2c1=O	none
O=C1Nc2ccc(Br)cc2/C1=C/C(=O)c1ccccc1	EBI2 antag 79 (no result: CCR6 antag, APJ antagonist, APJ ag)
O=C(OCC(=O)c1ccc(S(=O)(=O)N2CCCC2)cc1)C1=COCCO1	CCR6 antag 53
COc1ccc(/C=N\NC(=O)c2ccccc2[N+](=O)[O-])cc1COc1c(F)c(F)c(F)c(F)c1F	B2AR ag 53
C=CCNc1nc(S(=O)Cc2ccc(C)cc2)nc2c1CCCC2 (centres undefined)	B2AR ag 53
NC(=O)C1CN(C(=O)c2nn(Cc3ccccc3)c(=O)c3ccccc23)c2ccccc2O1 (centres undefined)	none
O=C1ON=C(c2ccccc2)/C1=C/c1ccc(O)cc1	CXCR6 block 46, B2AR ag 47
COc1ccc(CNC(=O)c2cc(=O)c3cc(C)cc(C)c3o2)cc1	none
CC1(C)COC(Cc2ccccc2)=N1	none (no result: CCR6 antag, APJ antagonist, APJ ag, B2AR ag)
COc1ccc(-c2c(-c3cc(OC)cc(OC)c3)n(C)c3ccc(-c4ccc5[nH]ccc5c4)cc23)cc1	none
Cc1c(NS(=O)(=O)c2cccs2)cccc1-c1nc2cccnc2s1	none
CCN(CC)c1ccc(/C=C(\C#N)C(=O)c2ccc(Br)cc2)cc1	EBI2 antag 45.1 (no result: APJ antagonist, APJ ag)
CN1CCN(C(=O)c2ccc(CSc3ccc(Cl)cc3)cc2)CC1	none
Cc1cn([C@H]2C[C@H](O)[C@@H](CNC(=O)[C@H]3CCC(=O)N3)O2)c(=O)[nH]c1=O	none (no result: CCR6 antag, APJ antagonist, APJ ag, B2AR ag)
CC(=O)CC1OC(=O)C(Br)=C1NCc1ccccc1 (centres undefined)	CCR6 antag 61
C[N+](C)(CC#Cc1ccccc1)CC(=O)c1ccc(Cl)cc1	APJ antagonist 42
Nc1nc(Nc2cccc(Cl)c2)n[nH]1	none
CCCCNC(=O)c1cc2c(=O)n3cccc(C)c3nc2n(Cc2ccccc2)c1=N	B2AR ag 87
C/C=C/c1ccc(OC(C)=O)c(OC)c1	none
COc1ccc(C(C(=O)NC2CCCCC2)N(C(=O)CCl)c2cccc(Cl)c2)cc1 (centres undefined)	B2AR ag 42 (no result: APJ antagonist, APJ ag)
